Measured values: ChEMBL document CHEMBL1125076, “In vivo intracerebral microdialysis studies in rats of MPP+ analogues and related charged species” (1990)

Legend:
Type in all cases: functional
Rattus norvegicus [1] = species on record: Rattus norvegicus; assay: Percentage of basal lactate efflux before starting the drug perfusion (15 min) with average basal level 689+/-103 pmol/min
Summary of the method: (§1)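 Rat striatal microdialysis via U-shaped cellulose-membrane cannula, Ringer perfusion. Once lactate efflux stabilized, test compound perfused as 10 mM solution in Ringer for 15–150 min. Dialysate mixed on-line with lactate dehydrogenase (5 mg/mL) and 0.5 mM NAD+ in carbonate buffer pH 9.5. NADH formed was separated by C18 HPLC (0.05 M phosphate, pH 6.8) and detected electrochemically at 650 mV. Samples injected every 5 min. Change expressed as % of basal. At least duplicate experiments.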

Rattus norvegicus [2] = species on record: Rattus norvegicus; assay: Percentage of basal lactate efflux before starting the drug perfusion (1 min) with average basal level 689+/-103 pmol/min
Rattus norvegicus [3] = species on record: Rattus norvegicus; assay: (§2) Percentage of basal lactate efflux before starting the drug perfusion (150 min) with average basal level 689+/-103 pmol/min; summary of the method: as §1
Rattus norvegicus [4] = species on record: Rattus norvegicus; assay: as §2; remark: listed apart in the source

Row | SMILES | Basal (Rattus norvegicus [1]) [%] | Basal (Rattus norvegicus [2]) [%] | also measured
1 | C[n+]1cccc(-c2ccccc2)c1 | 240 |  | 
2 | Cc1ccc(-[n+]2ccc(C)cc2)cc1 | 230 | 180 | 
3 | C[n+]1ccc(-c2ccccc2)nc1 | 102 |  | 
4 | Cc1cc(-c2ccccc2)cc[n+]1C |  | 200 | 
5 | C[n+]1ccc(-c2ccccc2)cc1 | 280 | 210 | 
6 | C[n+]1cccc2ccccc21 | 190 |  | Basal (Rattus norvegicus [3]): 200%
7 | C[n+]1ccc(C(C)(C)C)cc1 | 106 |  | 
8 | Cc1ccccc1-c1cc[n+](C)cc1 |  | 155 | 
9 | c1ccc2c(c1)CCNC2 [1,2,3,4-TETRAHYDROISOQUINOLINE] |  |  | Basal (Rattus norvegicus [4]): 98%
10 | C[n+]1ccccc1-c1ccccc1 | 160 |  | 
